The text below walks through data of article PMC3589821 (Biochemistry, 2013).

Structures are written as SMILES. Numbering of substitutions follows the chain as printed.

Assay [1] addresses T1, Ath α-DOX (Arabidopsis thaliana, UniProt Q9SGH6).
T1 sequence (Q9SGH6 1-639): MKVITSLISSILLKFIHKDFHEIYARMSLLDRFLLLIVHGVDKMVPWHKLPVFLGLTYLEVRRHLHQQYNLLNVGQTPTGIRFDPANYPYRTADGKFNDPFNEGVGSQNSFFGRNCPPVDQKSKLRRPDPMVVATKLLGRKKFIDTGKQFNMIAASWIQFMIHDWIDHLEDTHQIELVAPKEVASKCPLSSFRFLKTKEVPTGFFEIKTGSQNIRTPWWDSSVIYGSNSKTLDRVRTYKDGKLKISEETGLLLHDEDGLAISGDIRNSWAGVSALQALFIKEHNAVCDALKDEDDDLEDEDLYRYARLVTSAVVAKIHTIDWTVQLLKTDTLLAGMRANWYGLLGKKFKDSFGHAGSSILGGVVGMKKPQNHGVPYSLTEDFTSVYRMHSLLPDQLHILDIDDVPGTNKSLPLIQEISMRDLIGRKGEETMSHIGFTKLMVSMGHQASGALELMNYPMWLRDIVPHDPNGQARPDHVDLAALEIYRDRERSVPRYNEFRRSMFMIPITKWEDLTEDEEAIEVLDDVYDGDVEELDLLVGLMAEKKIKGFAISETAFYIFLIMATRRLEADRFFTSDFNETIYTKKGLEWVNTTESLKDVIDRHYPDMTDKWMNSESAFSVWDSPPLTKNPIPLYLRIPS
Description: oxygen electrode, oxygenase activity. Type of assay: biochemical. Conditions: co-substrate O2. The procedure, abridged:
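Codon-optimized Ath α-DOX (wild type or point mutants) was expressed in E. coli M15 with 1mM IPTG and 250μM δ-aminolevulinic acid at 23°C for 16 h. It was solubilized in 0.7% C10M, purified by IMAC and size exclusion, and dialyzed a week in 20mM TRIS pH 8.0, 150mM NaCl, 0.2% C10M to remove imidazole. O2 consumption was followed by oxygen electrode with αLA, LA or OA substrates. KM values came from triplicate measurements.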

The target of assay [2] is T2, Ath α-DOX (Arabidopsis thaliana, UniProt Q9SGH6, H318Q).
T2 sequence (Q9SGH6 1-639 H318Q): T1 sequence (Q9SGH6 1-639) with H318Q
Description: oxygen electrode, oxygenase activity. Type of assay: biochemical. Conditions: co-substrate O2.

Assay [3] deals with T1, Ath α-DOX. Description: X-ray crystal structure, […] Å. Type of assay: binding. Conditions: iron liganded to His-389; water as sixth ligand; pH 8.0.
The target of assay [4] is T1, Ath α-DOX. Description: oxygen electrode, oxygenase activity. Type of assay: biochemical. The conditions noted are these: 1 mM imidazole, 60 min preincubation.

For the compound `CCCCC/C=C\C/C=C\CCCCCCCC(=O)O` [LA, linoleic acid], the Km on Ath α-DOX [1] was 23 ± 2 µM; on Ath α-DOX [2], 18.2 ± 2.4 µM.
`CCCCCCCC/C=C\CCCCCCCC(=O)O` [OA, oleic acid]: the Km on Ath α-DOX [1] turned out to be 15 ± 1.9 µM.
With `C=CC1=C(C)C2=Cc3c(C=C)c(C)c4[n]3[Fe+][n]3c(c(C)c(CCC(=O)O)c3=CC3=NC(=C4)C(C)=C3CCC(=O)O)=CC1=N2` [heme], the “X-ray crystal structure, 1.70 Å” value at Ath α-DOX [3] is “The heme is liganded to the side chain of His-389”.
`c1c[nH]cn1` [imidazole]: at Ath α-DOX [4], the “% reduction in activity at 1 mM” value came out at 50%.
As for `CC/C=C\C/C=C\C/C=C\CCCCCCCC(=O)O` [αLA, α-linolenic acid], the Km at Ath α-DOX [1] turned out to be 36 ± 3.2 µM.
